# Compound activity: PubChem, Sanford-Burnham Center for Chemical Genomics
# MPTP inh: blocks calcium-induced mitochondrial swelling. isolated mouse mitochondria, Ca2+ swelling absorbance, 30 min. inhibition, % at 10 µM. hit rate 1.4% among 360,000;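 active = inhibition of 50% or more, scaled per plate between neutral and stimulator controls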;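 also: 0% = DMSO wells given calcium and 100% = 1 mM EGTA wells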
# EBI2 block: antagonists of human EBI2 receptor. EBI2 beta-arrestin recruitment, luminescence, 7a,25-OHC stimulated. inhibition, % at 5 µM. hit rate 0.81% among 360,000; in the data active = inhibition above about 38%;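 also: enzyme fragment complementation signal reports receptor beta-arrestin coupling in cells; 0% = agonist plus DMSO wells and 100% = wells without agonist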
# SENP1 inh: inhibitors of human SENP1 SUMO protease catalytic domain | inhibition, % at 10 µM | Q9P0U3 | hit rate 0.21% among 360,000 | recombinant SENP1 catalytic domain, CyPet-SUMO1-YPet FRET cleavage;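 active = inhibition at least 30% at 10 µM, raw YFP signal under a set limit, fluorescence ratio 0.5 to 1.5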;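 also: 0% = enzyme with DMSO and 100% = no enzyme wells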
# Target sequence (Q9P0U3 419-644 limits assumed): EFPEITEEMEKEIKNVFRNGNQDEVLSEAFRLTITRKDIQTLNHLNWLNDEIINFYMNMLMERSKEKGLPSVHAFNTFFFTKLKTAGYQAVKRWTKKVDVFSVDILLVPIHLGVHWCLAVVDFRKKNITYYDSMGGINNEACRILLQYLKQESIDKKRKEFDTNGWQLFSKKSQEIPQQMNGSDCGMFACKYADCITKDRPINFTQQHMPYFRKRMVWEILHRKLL
#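 system = hSENP1 catalytic domain, recombinant | reagent = SFCypet-SUMO1-SFYpet substrate at 25 nM | doses = one dose per compound, 10 µM, 0.5% DMSO | incubation = enzyme reaction for 50 min at room temperature, dark | measured by = FRET, CFP and YFP emission | controls = no-enzyme low, enzyme-DMSO high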
# NR3A LBD binder: NR3A (human) ligand-binding domain modulation. AID 1259313. hit rate 2.5% among 340,000. NR3A LBD differential scanning fluorimetry, Tm shift; 0% = protein alone, 100% = glycine-bound protein. Tm shift relative to glycine control, % at 25 µM;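 active = melting temperature shift of at least 10% of the positive control shift, at one fixed dose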
# EBI2 antag conf: confirmation of human EBI2 receptor antagonists; inhibition, % at 5 µM; hit rate 29% among 2,400; shares compounds with EBI2 block; EBI2 beta-arrestin luminescence, 7a,25-OHC antagonism;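 active = inhibition of at least 50%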
# EBI2 ag: activates EBI2, counter-screen for EBI2 antagonists; shares compounds with EBI2 block; 2,400 tested, under 10 active; activation, % at 5 µM; EBI2-expressing cells, agonist mode, luminescence, 60 min; 0% vehicle, 100% 7α,25-dihydroxycholesterol control;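 active = activation of at least 50%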
# bGal cs: counter-screen for EBI2 antagonists: E. coli beta-galactosidase inhibition; inhibition, % at 5 µM; shares compounds with EBI2 block; purified beta-galactosidase, luminescent Galacton Star, 15 min; hit rate 1% among 2,400;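 active = replicate-average signal at least 3 plate SD below neutral wells, shown as high inhibition, flagging enzyme-inhibiting false positives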;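 also: 0% = DMSO wells with enzyme and 100% = wells lacking enzyme; higher means stronger loss of beta-gal luminescence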
# * marks the source's active call; other numbers are inactive results; x = no result given. An excerpt weighted towards active compounds, which were near 4.4% of everything screened.
SMILES,MPTP inh,EBI2 block,SENP1 inh,NR3A LBD binder,EBI2 antag conf,EBI2 ag,bGal cs
O=C(Nc1ccc2c(c1)OCCO2)C(c1cc2ccccc2o1)N1CCN(C/C=C/c2ccccc2)CC1 (centres undefined),1.0,38.9*,1.0,x,6.7,-1.8,-6.3
COc1ccc(C(C(=O)NC2CCCCC2)N(C(=O)c2snc(C(N)=O)c2N)c2ccc(OC)cc2OC)cc1 (centres undefined),-0.9,70.0*,-16.0,-0.6,73.0*,-0.7,8.9
COc1cc2nc(SCc3ccc(Cl)cc3Cl)n(Cc3cccs3)c(=N)c2cc1OC,9.2,42.7*,-0.5,22.1*,29.6,0.8,1.4
CC(C)Oc1cc(F)ccc1-c1cc(C(=O)Nc2cccc(C(F)(F)F)c2)[nH]n1,28.8,42.5*,-1.5,x,38.4,1.0,11.2
O=S(=O)(c1ccccc1)N1CCN(Cc2ccccc2C(F)(F)F)CC1,2.2,1.8,0.4,3.6,x,x,x
CCOc1ccc(OCC(=O)N2CCN(S(=O)(=O)c3ccccc3)CC2)cc1,0.9,59.3*,2.3,x,28.3,-0.1,-13.9
CC(=O)C1=C(C)Nc2ncnn2C1c1ccc(Cl)cc1Cl (centres undefined),12.9,-10.1,0.5,-0.9,x,x,x
O=C1C=C(N2CCOCC2)c2cccc3cccc1c23,0.7,-5.2,12.2,x,x,x,x
C/C(=N/NC(=O)CNC(=O)c1ccncc1)c1ccco1,1.5,-1.1,2.0,-1.0,x,x,x
O=C(N/N=C/c1ccc(N2CCOCC2)s1)c1ccccc1Br,0.8,-2.8,3.4,-2.4,x,x,x
COc1ccccc1N1CCN(C(=O)COc2ccc(Cl)cc2)CC1,-3.4,81.3*,1.5,0.9,51.8*,0.6,3.7
Cc1ccc(C)c(OCCC(=O)N2CCN(S(=O)(=O)c3cc(C)ccc3C)CC2)c1,-1.8,66.3*,-0.5,-1.4,44.0,5.4,7.6
CC1(C)Cc2c(C#N)c(SCCC#N)nc(N3CCOCC3)c2CS1,-0.6,69.5*,-16.9,1.9,39.3,-0.4,1.8
Cc1ccc(C)c(N2CCN(C(=O)C3CCN(c4nnc(N5CCCC5=O)s4)CC3)CC2)c1,0.7,-3.9,-1.3,1.7,x,x,x
COc1cc(CNC(=O)C2CC2)ccc1OCc1ccccc1,-0.1,-9.9,0.6,-0.8,x,x,x
COc1cc(NC(=O)c2cc(-c3ccccc3Cl)on2)cc(OC)c1OC,0.2,21.3,1.4,-23.6,x,x,x
COc1ccc(/C=C/C(=O)N2CCN(S(=O)(=O)c3ccccc3)CC2)cc1OC,-0.2,45.7*,1.8,-3.7,19.6,1.2,3.7
COc1ccc2oc(C(=O)N3CCN(S(=O)(=O)c4c(C)c(C)cc(C)c4C)CC3)c(C)c2c1,1.3,79.9*,-12.1,2.4,52.9*,1.1,-16.5
COCCCn1c(SCc2ccccc2)nc2cc(OC)c(OC)cc2c1=N,12.9,53.9*,-1.2,-7.7,48.0,-0.8,-1.7
O=C(Nc1sc(-c2ccccc2)cc1C(=O)O)c1ccccc1,15.0,-3.4,-4.5,-2.4,x,x,x
O=C(Nc1nc(-c2cccnc2)cs1)c1cccc([N+](=O)[O-])c1,-1.1,8.8,1.9,-3.2,x,x,x
O=C(COC(=O)/C=C/c1ccc(OC(F)F)cc1)NC(=O)NCc1ccccc1,-1.7,49.9*,3.0,0.3,4.8,1.4,-0.5
CC(C)c1ccc(C(=O)NCc2ccc(Cl)cc2)cc1,8.6,61.1*,2.8,1.9,32.8,0.2,-9.6
O=C(/C=C/c1ccc(Cl)cc1)Nc1ccc(N2CCOCC2)cc1,2.5,31.1,1.7,-12.8,x,x,x
